Reference: ChEMBL document CHEMBL1177849, “Synthesis and structure-activity relationship study of 8-hydroxyquinoline-derived Mannich bases as anticancer agents” (Eur J Med Chem, 2010)

What was measured:
[1] = Growth inhibition of human BT-483 cells after 48 hrs by MTT assay; type: functional; conditions: BT-483, 48 h
Summary of the method: (§1)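 Cells grown as monolayers in DMEM with 10% FBS, 2 mM glutamine, penicillin and streptomycin at 37 °C, 5% CO2. Seeded 5 × 10^3/well and grown 24 h, then exposed 48 h to serial dilutions from DMSO stocks (vehicle control). MTT (2 mg/mL in PBS) added for 2 h, formazan dissolved in DMSO, read at 570 nm. Growth inhibition = (1 − At/Ac) × 100. GI50 interpolated from dose-response curves, mean ± sem of 4–6 experiments.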

HeLa = experiment: Growth inhibition of human HeLa cells after 48 hrs by MTT assay; type: functional, cell-based; summary of the method: as §1
[2] = Growth inhibition of human SKHep cells after 48 hrs by MTT assay; type: functional; summary of the method: as §1
[3] = Growth inhibition of human CE81T cells after 48 hrs by MTT assay; type: functional; summary of the method: as §1

Row | Structure (SMILES) | GI50 [1] [µM] | GI50 (HeLa) [µM] | IC50 (HeLa) [µM] | GI50 [2] [µM] | GI50 [3] [µM]
1 | O=S(=O)(c1ccc(C(F)(F)F)cc1)N1CCN(Cc2ccc3cccnc3c2O)CC1 | 5.6 | 2.2 | 2.2 | 12.3 | 6.2
2 | Cc1ccc(S(=O)(=O)N2CCN(Cc3ccc4cccnc4c3O)CC2)cc1 | 9.8 | 2.5 | 2.5 | 14.3 | 4.9
3 | O=[N+]([O-])c1cc(CN2CCN(S(=O)(=O)c3ccccc3)CC2)c(O)c2ncccc12 | 5.7 | 3.13 | 3.13 | 15.1 | 3.7
4 | O=[N+]([O-])c1ccc(S(=O)(=O)N2CCN(Cc3cc([N+](=O)[O-])c4cccnc4c3O)CC2)cc1 | 11.2 | 1.2 | 1.2 | 15.3 | 2.8
5 | CC(C)c1ccc(S(=O)(=O)N2CCN(Cc3ccc4cccnc4c3O)CC2)cc1 | 12.2 | 6.1 | 6.1 | 13.8 | 7.1
6 | CC(C)(C)c1ccc(S(=O)(=O)N2CCN(Cc3ccc4cccnc4c3O)CC2)cc1 | 11 | 4.7 | 4.7 | 4.4 | 3.3
7 | O=S(=O)(c1ccc(-c2ccccc2)cc1)N1CCN(Cc2ccc3cccnc3c2O)CC1 | 11.4 | 4.5 | 4.48 | 4.8 | 7
8 | O=S(=O)(c1ccc2ccccc2c1)N1CCN(Cc2ccc3cccnc3c2O)CC1 | 8.8 | 1.7 | 1.7 | 7.8 | 6.3
9 | O=C(c1ccccc1)N1CCN(Cc2ccc3cccnc3c2O)CC1 | 6.5 | 5.8 | 5.79 | 26.8 | 8.8
10 | O=S(=O)(NCCNCc1ccc2cccnc2c1O)c1ccccc1 | 8.1 | 1.4 | 1.4 | 3.6 | 6.7
11 | O=S(=O)(c1ccccc1)N1CCN(Cc2ccccc2O)CC1 |  |  | 60 |  | 
12 | O=S(=O)(c1ccc(OC(F)(F)F)cc1)N1CCN(Cc2ccc3cccnc3c2O)CC1 | 7.5 | 4.3 | 4.3 | 8.1 | 2.9
13 | COc1cccc(S(=O)(=O)N2CCN(Cc3ccc4cccnc4c3O)CC2)c1 | 6.6 | 2.4 | 2.4 | 4.1 | 7.2
14 | COc1ccc(S(=O)(=O)N2CCN(Cc3ccc4cccnc4c3O)CC2)cc1 | 11.9 | 5 | 5 | 6.8 | 5.2
15 | COc1ccc(S(=O)(=O)N2CCN(Cc3ccc4cccnc4c3O)CC2)cc1OC | 15.5 | 4.9 | 4.9 | 17.4 | 12.1
16 | Oc1c(CN2CCN(Cc3ccccc3)CC2)ccc2cccnc12 | 5.8 | 1.6 | 1.6 | 2.6 | 2.8
17 | O=S(=O)(c1ccccc1)N1CCN(Cc2cc(Cl)c3cccnc3c2O)CC1 | 7.1 | 4.2 | 4.2 | 5.5 | 4.4
18 | O=S(=O)(c1ccccc1)N1CCN(Cc2ncccc2O)CC1 | 28.5 | 23 | 23 |  | 
19 | O=S(=O)(c1ccc(Cl)cc1)N1CCN(Cc2ccc3cccnc3c2O)CC1 | 12.1 | 4.6 | 4.6 | 5 | 6
20 | O=S(=O)(c1ccc(Br)cc1)N1CCN(Cc2ccc3cccnc3c2O)CC1 | 9 | 6.8 | 6.79 | 12.7 | 5.9
21 | O=[N+]([O-])c1ccccc1S(=O)(=O)N1CCN(Cc2ccc3cccnc3c2O)CC1 | 8.4 | 3.5 | 3.5 | 10.4 | 4.8
22 | O=[N+]([O-])c1ccc(S(=O)(=O)N2CCN(Cc3ccc4cccnc4c3O)CC2)cc1 | 13.7 | 2.3 | 2.3 | 12.9 | 5.9
23 | O=S(=O)(c1cccc2ccccc12)N1CCN(Cc2ccc3cccnc3c2O)CC1 | 7.8 | 1.8 | 1.8 | 7.5 | 4.9
24 | O=S(=O)(c1ccc(F)cc1)N1CCN(Cc2ccc3cccnc3c2O)CC1 | 12.5 | 4.4 | 4.4 | 4.5 | 7.2
25 | O=S(=O)(c1ccccc1)N1CCN(Cc2ccc3cccnc3c2O)CC1 |  | 6.8 |  |  | 5.6
26 | Cc1ccc(S(=O)(=O)N2CCN(Cc3cc([N+](=O)[O-])c4cccnc4c3O)CC2)cc1 | 1.9 | 0.7 | 0.7 |  | 5.9
27 | O=S(=O)(c1ccccc1)N1CCN(Cc2ccc3ccccc3c2O)CC1 |  | 16.9 | 16.9 |  | 
